According to ChEMBL document CHEMBL5236609, “Optimization of 1,2,4-Triazole-3-thiones toward Broad-Spectrum Metallo-β-lactamase Inhibitors Showing Potent Synergistic Activity on VIM- and NDM-1-Producing Clinical Isolates” (J Med Chem, 2022):

Tests used:
Klebsiella pneumoniae [1] = assay: Antimicrobial activity against blaVIM-1-producing multidrug-resistant Klebsiella pneumoniae K47-25 clinical isolate assessed as meropenem MIC at 32 ug/ml by broth microdilution method (reference value: […] ug/ml); format: functional; settings: dose 32 µg/ml
How it was run: (§1)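 Inoculum was 5×10^4 CFU/well. Each inhibitor was present at a fixed 32 μg/mL, and MICs were also taken without inhibitor.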

[2] = Inhibition of bacterial VIM-4 (unknown origin) expressed in Escherichia coli EXPRESS BL21(DE3) assessed as inhibition constant by measuring rate of substrate hydrolysis by UV-visible spectrophotometry; parameters: species or system Bacteria
How it was run: (§2)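 Reporter-substrate assay with purified MBL (1–70 nM final) in 50 mM HEPES pH 7.5 at 30 °C. […] Inhibitor 0.5–1000 μM final. Ki derived from the v0/vi vs [I] slope assuming competitive inhibition, or from a Dixon plot. Ki given when inhibition >70%, otherwise % inhibition at 100 μM. Triplicate.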

[3] = Inhibition of bacterial VIM-1 (unknown origin) expressed in Escherichia coli EXPRESS BL21(DE3) assessed as inhibition constant by measuring rate of substrate hydrolysis by UV-visible spectrophotometry; parameters: species or system Bacteria; how it was run: as §2
[4] = Metabolic stability in CD-1 mouse microsomes assessed as intrinsic clearance at 37 degC by LC-MS/MS analysis; format: ADME, Microsome; settings: for microsomal CLint: CD-1, mouse; for Stability: mouse
How it was run: (§3)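 Mouse liver microsomes, mixed gender, at 37 °C for 40 min; propranolol control. Reports t1/2, intrinsic clearance and % intact compound remaining at 40 min.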

Pseudomonas aeruginosa = assay: Antimicrobial activity against blaVIM-2-producing multidrug-resistant Pseudomonas aeruginosa VA-182/00 clinical isolate assessed as meropenem MIC at 32 ug/ml by broth microdilution method (reference value: 128 ug/ml); format: functional; settings: dose 32 µg/ml; how it was run: as §1
[5] = Metabolic stability in CD-1 mouse microsomes assessed as half life at 37 degC by LC-MS/MS analysis; format: ADME, Microsome; how it was run: as §3
[6] = Inhibition of bacterial IMP-1 (unknown origin) expressed in Escherichia coli EXPRESS BL21(DE3) assessed as inhibition constant by measuring rate of substrate hydrolysis by UV-visible spectrophotometry; parameters: species or system Bacteria; how it was run: as §2
[7] = Inhibition of bacterial NDM-1 (unknown origin) expressed in Escherichia coli EXPRESS BL21(DE3) assessed as inhibition constant by measuring rate of substrate hydrolysis by UV-visible spectrophotometry; parameters: species or system Bacteria; how it was run: as §2
Klebsiella pneumoniae [8] = assay: Antimicrobial activity against blaVIM-4-producing multidrug-resistant Klebsiella pneumoniae VA-416/02 clinical isolate assessed as meropenem MIC at 32 ug/ml by broth microdilution method (reference value: […] ug/ml); format: functional; settings: dose 32 µg/ml; how it was run: as §1
[9] = Solubility in PBS pH 7.4 after 24 hrs by LC-MS/MS analysis; format: physicochemical
How it was run: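 Solubility in 10 mM PBS, pH 7.4.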

[10] = n-Octanol/PBS partition coefficient, logD of the compound at pH 7.4 after 2 hrs by LC-MS/MS analysis; format: physicochemical
How it was run: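 LogD from partitioning between 10 mM PBS pH 7.4 and n-octanol (1:1).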

[11] = Cytotoxicity against human HeLa cells assessed as LDH release incubated for 24 hrs by membrane integrity assay; format: toxicity, cell-based
How it was run: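 HeLa cells (20,000/well) exposed to compound up to 250 μM for 24 h at 37 °C, 5% CO2 in DMEM with 10% FBS, 4.5 mg/mL glucose and 2 mM L-glutamine. LDH release expressed as % of Triton X-100 maximum lysis; IC50 is the concentration giving 50% cytotoxicity.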

[12] = Plasma protein binding in CD-1 mouse plasma measured after 4 hrs by LC-MS/MS analysis; format: ADME, cell-free; settings: read-out: PPB (converted)
How it was run: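 Binding to mouse plasma proteins (mixed gender) measured; diclofenac as control.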

Escherichia coli = assay: Antimicrobial activity against blaNDM-1-producing multidrug-resistant Escherichia coli SI-004 clinical isolate assessed as meropenem MIC at 32 ug/ml by broth microdilution method (reference value: 64 ug/ml)
[13] = target: T1, Endoplasmic reticulum aminopeptidase 1 (Mus musculus) (UniProt Q9EQH2); assay: Inhibition of recombinant mouse ERAAP using fluorogenic substrate H-Leu-AMC at 100 uM relative to control
T1 sequence (whole entry): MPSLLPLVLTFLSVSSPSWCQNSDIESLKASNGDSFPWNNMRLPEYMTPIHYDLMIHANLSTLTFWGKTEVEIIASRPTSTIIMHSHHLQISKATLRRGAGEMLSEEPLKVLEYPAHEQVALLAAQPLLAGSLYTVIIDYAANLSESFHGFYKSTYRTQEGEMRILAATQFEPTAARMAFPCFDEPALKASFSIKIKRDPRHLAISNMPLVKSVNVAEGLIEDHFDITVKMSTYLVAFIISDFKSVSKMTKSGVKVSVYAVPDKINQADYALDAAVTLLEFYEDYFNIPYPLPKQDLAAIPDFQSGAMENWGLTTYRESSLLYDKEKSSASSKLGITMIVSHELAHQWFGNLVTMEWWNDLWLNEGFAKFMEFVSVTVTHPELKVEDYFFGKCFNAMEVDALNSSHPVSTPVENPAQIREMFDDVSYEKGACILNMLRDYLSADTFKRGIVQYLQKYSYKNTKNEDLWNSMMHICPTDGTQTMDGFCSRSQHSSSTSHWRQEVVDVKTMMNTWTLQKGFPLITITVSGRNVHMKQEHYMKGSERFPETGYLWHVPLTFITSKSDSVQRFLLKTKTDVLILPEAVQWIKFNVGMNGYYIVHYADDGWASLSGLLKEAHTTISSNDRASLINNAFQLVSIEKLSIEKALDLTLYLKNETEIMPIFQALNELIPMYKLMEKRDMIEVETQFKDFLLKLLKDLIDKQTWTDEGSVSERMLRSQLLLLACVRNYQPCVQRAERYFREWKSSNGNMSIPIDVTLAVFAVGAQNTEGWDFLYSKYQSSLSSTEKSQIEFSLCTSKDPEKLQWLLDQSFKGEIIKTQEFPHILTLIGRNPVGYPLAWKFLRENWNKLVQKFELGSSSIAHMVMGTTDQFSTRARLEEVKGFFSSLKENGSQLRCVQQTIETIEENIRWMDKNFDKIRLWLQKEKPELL
How it was run: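 Mouse ERAAP, H-Leu-AMC substrate; undisclosed in-house control inhibitor. Percent inhibition at 100 μM, one experiment in duplicate.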

[14] = Stability in mouse plasma assessed as half life at 37 degC; format: ADME, cell-free

SMILES | MIC (Klebsiella pneumoniae [1]) | Ki [2] | Ki [3] | microsomal CLint [4] | MIC (Pseudomonas aeruginosa) | half-life [5] | Ki [6] | Ki [7] | MIC (Klebsiella pneumoniae [8]) | solubility at 24 h [9] | logD at 2 h [10] | CC50 at 24 h [11] | fraction unbound at 4 h [12] | MIC (Escherichia coli) | inhibition [13] | half-life [14] | Stability [4]
Cc1[nH]cnc1CN(Cc1c[nH]cn1)[C@@H](CCCn1c(-c2ccccc2)n[nH]c1=S)C(=O)O | 0.06 µg/mL | 420 nM | 380 nM | 5.5 µL/min/mg | 8 µg/mL | > 0.667 h | 4500 nM | 38 nM | 0.03 µg/mL | ≥ 200 µM | -1.93 | 105000 nM | 0.377 | 0.06 µg/mL | 42% | > 6 h | –
O=C(O)[C@H](CCn1c(-c2ccccc2)n[nH]c1=S)N(Cc1c[nH]cn1)Cc1c[nH]cn1 | 0.06 µg/mL | 230 nM | 390 nM | 10.6 µL/min/mg | 8 µg/mL | > 0.667 h | 6200 nM | 40 nM | 0.03 µg/mL | ≥ 200 µM | -2.2 | > 250000 nM | 0.45 | 0.06 µg/mL | 51% | > 6 h | –
O=C(O)[C@H](CCCn1c(-c2ccc3ccccc3c2)n[nH]c1=S)N(Cc1c[nH]cn1)Cc1c[nH]cn1 | 0.03 µg/mL | 340 nM | 520 nM | – | 8 µg/mL | > 0.667 h | 4700 nM | 30 nM | 0.03 µg/mL | ≥ 200 µM | -0.823 | – | 0.048 | 0.06 µg/mL | 63% | > 6 h | Stable
O=C(O)[C@H](CCCn1c(-c2ccccc2)n[nH]c1=S)N(Cc1c[nH]cn1)Cc1c[nH]cn1 | 0.03 µg/mL | 200 nM | 150 nM | – | 8 µg/mL | > 0.667 h | – | 30 nM | 0.03 µg/mL | ≥ 200 µM | -2.12 | > 250000 nM | 0.324 | 0.06 µg/mL | 51% | > 6 h | Stable
O=C(O)[C@H](CCCn1c(-c2ccccc2)n[nH]c1=S)N(Cc1ccccn1)Cc1ccccn1 | 0.06 µg/mL | 760 nM | 1700 nM | 16.5 µL/min/mg | 16 µg/mL | > 0.667 h | – | 570 nM | 0.03 µg/mL | ≥ 200 µM | 0.243 | – | 0.313 | 0.06 µg/mL | 13% | > 6 h | –
